PHOSPHO1 inh: PubChem AID 1565; recombinant PHOSPHO1, absorbance phosphatase assay; 1.1% of 290,000 active; inhibition, % at 13.3 µM; in the data active = inhibition above about 60%
Target sequence (Q8TCT1 whole entry, looked up): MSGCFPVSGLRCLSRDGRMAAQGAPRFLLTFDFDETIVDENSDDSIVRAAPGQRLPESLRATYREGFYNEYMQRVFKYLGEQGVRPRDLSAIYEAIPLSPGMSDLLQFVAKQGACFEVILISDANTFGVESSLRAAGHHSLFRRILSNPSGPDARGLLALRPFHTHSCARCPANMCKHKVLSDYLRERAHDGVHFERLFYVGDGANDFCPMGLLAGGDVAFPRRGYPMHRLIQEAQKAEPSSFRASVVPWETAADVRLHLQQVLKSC
RanGTP-Impb inh: inhibitors of RanGTP-importin-beta interaction, primary screen, biochemical, FRET, CFP-Ran, YFP-importin-beta, homogeneous; Ran GTPase (GTP-bound) - importin-beta complex; cell-free CFP-Ran/YFP-importin-beta FRET ratio; inhibition, % (no concentration beside the values); 1.1% of 300,000 active; AID 2216, 2009;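 active = more than half of the replicate wells show a fall in the fluorescence ratio signal beyond about 16%, limit read from the data, passing the limit was not always enough; inconclusive = exactly half of the replicate wells pass the set limit; inactive = fewer than half of replicates pass the limit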;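 note: 0% = DMSO wells and 100% = Ran loaded with GDP instead of GTP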
Runt-SMMHC FRET: inhibitors of RUNX1 Runt–CBFb-SMMHC binding, primary screen, biochemical, FRET, Cerulean-Runt, Venus-CBFb-SMMHC, uHTS; inhibition, % at 20 µM; Cerulean-Runt/Venus-CBFb-SMMHC FRET ratio 530/480, 1 h; 0.74% of 220,000 active; AID 1434, 2008;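 active = mean inhibition across duplicate retests at 20 µM reaching about 50%, limit read from the data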;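 note: 0% = DMSO wells and 100% = wells with excess untagged CBFb-SMMHC; inhibitors lower the FRET ratio by blocking Runt binding to CBFb-SMMHC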
Runt-CBFb FRET: inhibitors of RUNX1 Runt–CBFb binding, primary screen, biochemical, FRET, Cerulean-Runt, Venus-CBFb, uHTS; Runt-related transcription factor 1 (Homo sapiens) + Core-binding factor subunit beta …; Cerulean-Runt/Venus-CBFb FRET ratio 530/480, 1 h; 0.46% of 220,000 active; inhibition, % at 20 µM; AID 1496, 2009;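 active = inhibition over about 50% at 20 µM in the single-dose screen, limit read from the data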;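 note: 0% = DMSO wells and 100% = excess unlabeled CBFb competitor control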
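Assay system: Cerulean-Runt domain / Medium: Tris 50 mM pH 7.5, KCl, K2SO4, 0.01% BSA / Timing: protein complex preformed 1 h, compound exposure 1 h, room temperature, dark / Measured by: FRET, excitation 422 nm, emission at 530 and 480 nm / Evaluation: loss of energy transfer signal / Control set: 5 µM unlabeled CBFb as full-inhibition high control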
Wee1 stabilizer: Wee1 degradation inhibitors, primary screen, cell-based, HeLa, Wee1K328M-luciferase, luminescence; Wee1-like protein kinase (Homo sapiens), P30291; HeLa Luc-Wee1K328M stability; 100% = proteasome inhibitor MG132 effect; reporter increase, % at 5 µM; 1.2% of 220,000 active; AID 1321, 2008;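 active = activation above the mean of all tested compounds plus 3 SD, set per screening run, cut at about 8.8% in these data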;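 note: cells exposed to compound for 20 h before luminescence read; 0% = DMSO alone and 100% = MG132 at 30 µM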
Efa HMGR inh: inhibitors of E. faecalis class II HMGR, primary screen, biochemical, Enterococcus faecalis; HMG-CoA reductase (Enterococcus faecalis, mvaE); purified E. faecalis HMGR, NADPH absorbance 340 nm kinetic; inhibition, % at 10 µM; 0.41% of 190,000 active;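 active = inhibition above a set limit, the median over all tested compounds plus 3 SD, cut at about 9.5% in these data; inconclusive = no clear call, values can overlap the other calls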;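 note: enzyme runs in reverse so mevalonate oxidation gives rising NADPH absorbance; 0% = complete reaction with DMSO and 100% = background rate lacking mevalonate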
* = called active by the depositor; u = inconclusive; x = no result given. Shown are actives, neighbours in structure and some others; about 3.4% of the full set was active somewhere.

SMILES	PHOSPHO1 inh	RanGTP-Impb inh	Runt-SMMHC FRET	Runt-CBFb FRET	Wee1 stabilizer	Efa HMGR inh
O=C(Nc1nnc(-c2ccco2)o1)C1CC1	37	-1	1	0	-2	4
O=C(NCCNC(=O)c1ccccc1Br)c1ccccc1Br	24	-4	x	x	x	x
CC1Oc2ccccc2N(CC(=O)Nc2ccc(F)cc2)C1=O (centres undefined)	40	0	x	x	x	x
O=C(NC1CCCC1)C(c1ccc(F)cc1)N(C(=O)c1csnn1)c1ccccc1 (centres undefined)	17	-3	x	x	x	x
S=c1nc(-c2csc3c2CCCC3)[nH][nH]1	-18	8	14	28	-1	1
O=C(CSc1ncccc1-c1nc2ccccc2[nH]1)N1CCCCC1	89*	-9	-4	0	-3	1
N#C/C(=C\c1ccccc1Cl)C(=O)Nc1ccccn1	11	44*	x	x	x	x
Cn1c(SCC(=O)NC2CCCCC2)nnc1-c1ccccc1O	17	-6	x	x	x	x
Cc1cc(C)nc(SCCn2c(N3CCOCC3)nc3c2c(=O)[nH]c(=O)n3C)n1	-29	-11	3	-1	-2	12*
N#C/C(=C(/O)COC(=O)c1ccc(O)cc1)c1nc2ccccc2[nH]1	16	3	-2	2	8.9*	x
CN1CCN(C(CNS(=O)(=O)c2ccc(Br)cc2)c2ccc3c(c2)OCO3)CC1 (centres undefined)	x	1	x	x	x	x
Cc1cccn2c(=O)c3cc(C(=O)NCc4ccco4)c(=N)n(C(C)C)c3nc12	14	154*	60*	19	-2	-13
COc1ccc(Cl)cc1Nc1nc(-c2sc(NC(=O)CC(C)C)nc2C)cs1	94*	-3	5	5	1	-4
O=C(NCC1CCN(Cc2ccccc2F)CC1)C1CCCN(c2ncnc3c2nc2n3CCCCC2)C1 (centres undefined)	-5	27	x	x	x	x
Cc1cc(C)cc(N(CCC#N)C(=O)CSC2=Nc3ccccc3C3CC=NN23)c1 (centres undefined)	32	3	0	-4	9.9*	6
c1ccc2c(c1)[nH]c1ccccc12	x	-3	x	x	x	x
COCCNC(=O)C12CC3CC(CC(Cl)(C3)C1)C2	12	1	-3	0	1	x
Cc1cc(N)n(-c2nc3ccccc3s2)n1	-8	-5	x	x	3	9.6*
COC(=O)[C@@H]1CC[C@H](C)[C@@H](c2ccc(C)cc2)N1C(=O)c1ccc(/C=N/O[C@@H](C)CN2CCCCc3nc(C)c(C)cc32)cc1	-1	13	-6	-7	0	-3
CCCN1CC=C2C(C#N)=C(N)C(C#N)(C#N)C(c3cccc(OC)c3OC)C2C1 (centres undefined)	3	104*	78*	94*	2	-5
CCCn1c(=N)c(C(=O)NC2CCCC2)cc2c(=O)n3cccc(C)c3nc21	-11	198*	83*	5	-1	5
S=C(Nc1ccc2nc(-c3ccccn3)c(-c3ccccn3)nc2c1)N1CCOCC1	-91	-16	-68	-9	2	-1
CCOc1ccc(NC(=S)N2CCCC2)cc1	18	x	x	x	x	x
Cc1ccc2nc3c(cc(C(=O)NCC4CCCO4)c(=N)n3CC3CCCO3)c(=O)n2c1 (centres undefined)	39	175*	x	x	x	x
COc1cc(/C=N/NC(=O)C(=O)NCc2ccco2)cc(Br)c1O	85*	u	3	8	-1	x
CC(C)OCc1c(C(=O)Nc2nccs2)oc2ccccc12	-10	4	-3	-3	11*	-3
O=[n+]1cc(-c2ccccc2)n([O-])c2c1CCC2	29	3	-7	2	9.7*	0
N=c1c(C(=O)NCc2ccccc2)cc2c(=O)n3ccccc3nc2n1Cc1ccco1	20	78*	x	20	-2	0
